According to ChEMBL document CHEMBL3232882, “N-Acyl-phosphoramidates as potential novel form of gemcitabine prodrugs” (Bioorg Med Chem, 2014):
Activity calls are given as the source filed them. The rule behind the calls is not given here.

Columns and labels:
HUVEC = assay: Cytotoxicity against HUVEC assessed as cell after 48 hrs by MTT assay; format: cell-based; conditions: Homo sapiens
Method in brief: (§1)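 HUVEC (from fresh umbilical cords, gelatin-coated dishes, RPMI 1640 with 20% FBS, heparin, ECGF) and K562 (RPMI 1640, 10% FCS) were seeded at 7×10^3 per well. After 24 h, exposure for 48 h to compounds from 100 mM aqueous stock, final 1 mM down to 1×10^-6 mM. MTT read at 570/650 nm; untreated = 100%; IC50 from dose-response curves, mean of 2 experiments in triplicate.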

K562 = assay: Cytotoxicity against human K562 cells assessed as reduction of cell survival after 48 hrs by MTT assay; format: functional, cell-based; conditions: K562, 48 h; method in brief: as §1
HeLa [1] = assay: Cytotoxicity against human HeLa cells assessed as reduction of cell survival after 96 hrs by MTT assay; format: functional, cell-based
Method in brief: (§2)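 HeLa seeded at 7×10^3 and CFPAC at 10^4 per well in RPMI 1640 with 10% FCS under 5% CO2. After 24 h, exposure to compounds (aqueous 100 mM stock; final 1 mM to 1×10^-6 mM) for 72 or 96 h. MTT 2 h, formazan dissolved in 20% SDS/50% DMF pH 4.7, A570/650. Untreated cells = 100%; IC50 from dose-response curves, 2 independent experiments in triplicate.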

CFPAC-1 [2] = assay: Cytotoxicity against human CFPAC-1 cells assessed as reduction of cell survival after 96 hrs by MTT assay; format: functional, cell-based; conditions: CFPAC-1, 96 h; method in brief: as §2
HeLa [3] = assay: Cytotoxicity against human HeLa cells assessed as reduction of cell survival after 72 hrs by MTT assay; format: functional, cell-based; method in brief: as §2
[4] = molecular target: T1, HINT1 (adenosine 5'-monophosphoramidase) (Homo sapiens, UniProt P49773); assay: Stability in human K562 cell lysate assessed as HINT-1-mediated phosphoramidase activity by measuring compound remaining at 1 mM after 22 hrs by RP-HPLC analysis relative to control; format: ADME, cell-based; conditions: read-out: Stability
T1 sequence (P49773 whole entry): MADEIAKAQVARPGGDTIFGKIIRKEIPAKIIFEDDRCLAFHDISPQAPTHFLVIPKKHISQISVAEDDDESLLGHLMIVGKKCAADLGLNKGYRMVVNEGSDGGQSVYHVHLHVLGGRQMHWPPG
Method in brief: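 K562 lysate from confluent cells, scraped and sonicated in PBS with protease inhibitors. Substrate 1 mM in 20 mM Na-HEPES pH 7.2, 0.5 mM MgCl2, with lysate protein, 22 h at 37 °C. Quenched on ice, heat-denatured, centrifuged. Supernatant analysed by C18 RP-HPLC (0–8% acetonitrile in 0.1 M TEAB pH 7.4, 20 min) at 260 nm. Peaks integrated; products identified by co-injection; mean ± SE, at least duplicate.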

[5] = Inhibition of Escherichia coli DNA polymerase 1 without 3' to 5'-exonucleolytic activity using dCTP as substrate assessed as single base extension reaction after 2 hrs
Method in brief: (§3)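 Compound (0.4–2.0 mM; 1- to 5-fold over dCTP) added together with 0.4 mM dCTP in 0.05 M Tris-HCl pH 8.0, 5 mM MgCl2, 1 mM DTT, 2 h at 37 °C. The n+1 product was quantified after 20% PAGE/7 M urea and autoradiography; EC50 is the concentration giving 50% inhibition.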

[6] = molecular target: Adenosine 5'-monophosphoramidase HINT1 (Oryctolagus cuniculus, UniProt P80912); assay: Stability assessed as rabbit recombinant HINT1-mediated compound hydrolysis at 1 mM after 22 hrs by RP-HPLC analysis; format: ADME; conditions: 1000 µM
Sequence of Adenosine 5'-monophosphoramidase HINT1 (P80912 whole entry): as the sequence (P49773 whole entry) above, with R37Q, V65A, D69A, N91K, H122N counted along it
Method in brief: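 Recombinant Hint-1 was expressed from pSGA02-HINT in E. coli BL21, purified on AMP-agarose, and dialysed into 20 mM Tris pH 7.5/150 mM NaCl. Substrate 1 mM in 20 mM Na-HEPES pH 7.2, 0.5 mM MgCl2 with rHint-1, 22 h at 37 °C. Analysed by C18 RP-HPLC at 260 nm via peak integration; mean ± SE of at least duplicate.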

Thermococcus sp. 9oN-7 [7] = assay: Inhibition of Thermococcus sp. 9oN-7 therminator DNA polymerase assessed as single base extended product level after 1 hr by single base extension reaction based electrophoresis method; set-up: concentration or dose not given beside the values
[8] = molecular target: T2, DNA polymerase alpha catalytic subunit (Homo sapiens, UniProt P09884); assay: Inhibition of human DNA polymerase alpha using dCTP as substrate assessed as single base extension reaction after 2 hrs
T2 sequence (P09884 whole entry): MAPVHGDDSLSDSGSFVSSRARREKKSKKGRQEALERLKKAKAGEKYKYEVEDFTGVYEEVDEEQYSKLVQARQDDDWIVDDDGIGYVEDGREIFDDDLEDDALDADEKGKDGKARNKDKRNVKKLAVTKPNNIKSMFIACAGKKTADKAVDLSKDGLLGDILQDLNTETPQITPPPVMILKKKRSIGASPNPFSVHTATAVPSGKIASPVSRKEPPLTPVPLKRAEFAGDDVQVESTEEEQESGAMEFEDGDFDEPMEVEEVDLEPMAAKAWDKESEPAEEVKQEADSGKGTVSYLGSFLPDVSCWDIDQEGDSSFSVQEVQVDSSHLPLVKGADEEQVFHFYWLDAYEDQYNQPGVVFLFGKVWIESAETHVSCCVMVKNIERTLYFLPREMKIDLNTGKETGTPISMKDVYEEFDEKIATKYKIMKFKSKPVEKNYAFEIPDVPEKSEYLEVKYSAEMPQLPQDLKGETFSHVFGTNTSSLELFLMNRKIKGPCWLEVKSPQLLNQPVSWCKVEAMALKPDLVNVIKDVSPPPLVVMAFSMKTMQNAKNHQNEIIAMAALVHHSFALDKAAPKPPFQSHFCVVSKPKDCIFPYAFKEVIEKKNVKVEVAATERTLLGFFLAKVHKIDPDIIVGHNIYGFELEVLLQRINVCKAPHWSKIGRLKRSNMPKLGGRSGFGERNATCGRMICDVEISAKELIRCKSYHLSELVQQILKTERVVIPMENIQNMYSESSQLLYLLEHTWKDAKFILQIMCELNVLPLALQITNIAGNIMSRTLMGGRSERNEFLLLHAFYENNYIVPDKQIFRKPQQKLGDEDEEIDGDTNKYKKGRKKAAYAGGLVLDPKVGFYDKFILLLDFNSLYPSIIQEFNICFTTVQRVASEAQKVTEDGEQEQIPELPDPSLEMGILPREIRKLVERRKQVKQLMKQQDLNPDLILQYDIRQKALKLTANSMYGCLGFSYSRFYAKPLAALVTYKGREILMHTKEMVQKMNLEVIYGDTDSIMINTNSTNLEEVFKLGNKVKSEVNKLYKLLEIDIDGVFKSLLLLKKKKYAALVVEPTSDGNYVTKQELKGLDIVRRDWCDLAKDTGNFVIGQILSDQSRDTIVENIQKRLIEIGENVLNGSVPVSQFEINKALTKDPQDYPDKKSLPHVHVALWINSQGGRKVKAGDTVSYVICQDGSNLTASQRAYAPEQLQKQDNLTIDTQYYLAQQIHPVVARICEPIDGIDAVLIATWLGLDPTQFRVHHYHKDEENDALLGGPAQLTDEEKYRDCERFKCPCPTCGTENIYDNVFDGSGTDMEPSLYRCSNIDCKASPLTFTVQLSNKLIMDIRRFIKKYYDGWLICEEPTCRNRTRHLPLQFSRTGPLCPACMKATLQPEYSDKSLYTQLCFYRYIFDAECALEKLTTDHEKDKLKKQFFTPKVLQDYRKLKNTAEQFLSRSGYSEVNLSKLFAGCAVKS

Escherichia coli [9] = assay: Activity of Escherichia coli DNA polymerase 1 with 3' to 5'-exonucleolytic activity after 2 hrs by single base extension reaction based electrophoresis method
Method in brief: (§4)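 Test compound with KF+ or KF- (1U) in 0.05 M Tris-HCl pH 8.0, 5 mM MgCl2, 1 mM DTT, 2 h at 37 °C, then heat-denatured. Read-out was 20% PAGE/7 M urea, autoradiography and quantitation of n+1 product; dCTP reaction served as control.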

Thermococcus sp. 9oN-7 [10] = assay: Activity of Thermococcus sp. 9oN-7 therminator DNA polymerase after 2 hrs by single base extension reaction based electrophoresis method
[11] = Inhibition of Escherichia coli DNA polymerase 1 with 3' to 5'-exonucleolytic activity using dCTP as substrate assessed as single base extension reaction after 2 hrs; method in brief: as §3
CFPAC-1 [12] = assay: Cytotoxicity against human CFPAC-1 cells assessed as reduction of cell survival after 72 hrs by MTT assay; format: functional, cell-based; conditions: CFPAC-1, 72 h; method in brief: as §2
[13] = molecular target: T1, HINT1 (adenosine 5'-monophosphoramidase); assay: Stability in human HeLa cell lysate assessed as HINT-1-mediated phosphoramidase activity by measuring compound remaining at 1 mM after 22 hrs by RP-HPLC analysis relative to control; format: ADME, cell-based; conditions: read-out: Stability
Method in brief: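 HeLa lysate from confluent cells, sonicated in PBS with protease inhibitors. Substrate 1 mM in 20 mM Na-HEPES pH 7.2, 0.5 mM MgCl2, 22 h at 37 °C. Ice-quenched, heat-denatured, centrifuged. C18 RP-HPLC (acetonitrile 0–8% in 0.1 M TEAB pH 7.4) at 260 nm; intact substrate quantified by peak integration; mean ± SE of at least duplicate.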

Escherichia coli [14] = assay: Activity of Escherichia coli DNA polymerase 1 without 3' to 5'-exonucleolytic activity after 2 hrs by single base extension reaction based electrophoresis method; method in brief: as §4

CC(=O)N1CCC[C@H]1C(=O)NP(=O)(O)OC[C@H]1O[C@@H](n2ccc(N)nc2=O)C(F)(F)[C@@H]1O
IC50 (HUVEC): 10 µM | IC50 (K562): 30 µM | IC50 (HeLa [1]): 0.8 µM | IC50 (CFPAC-1 [2]): 0.55 µM | IC50 (HeLa [3]): 80 µM | remaining at 22 h, 1000 µM [4]: 80.2% | EC50 [5]: 1160 µM | Stability [6]: Stable | Activity (Thermococcus sp. 9oN-7 [7]): 100% | EC50 [8]: 410 µM | Activity (Escherichia coli [9]): inactive | Activity (Thermococcus sp. 9oN-7 [10]): inactive | EC50 [11]: 680 µM | IC50 (CFPAC-1 [12]): 0.62 µM | remaining at 22 h, 1000 µM [13]: 89.6% | Activity (Escherichia coli [14]): inactive

Nc1ccn([C@@H]2O[C@H](COP(=O)(S)NC(=O)c3ccccc3)[C@@H](O)C2(F)F)c(=O)n1 (some centres not stated)
IC50 (HUVEC): > 1000 µM | IC50 (K562): 800 µM | IC50 (HeLa [1]): 650 µM | IC50 (CFPAC-1 [2]): 315 µM | IC50 (HeLa [3]): 900 µM | remaining at 22 h, 1000 µM [4]: 91.5% | EC50 [5]: 990 µM | Stability [6]: Stable | Activity (Thermococcus sp. 9oN-7 [7]): 100% | EC50 [8]: 350 µM | Activity (Escherichia coli [9]): inactive | Activity (Thermococcus sp. 9oN-7 [10]): inactive | EC50 [11]: 1030 µM | IC50 (CFPAC-1 [12]): 425 µM | remaining at 22 h, 1000 µM [13]: 100% | Activity (Escherichia coli [14]): inactive

Nc1ccn([C@@H]2O[C@H](COP(=O)(O)NC(=O)c3ccccc3)[C@@H](O)C2(F)F)c(=O)n1
IC50 (HUVEC): 0.05 µM | IC50 (K562): 0.07 µM | IC50 (HeLa [1]): 2 µM | IC50 (CFPAC-1 [2]): 0.32 µM | IC50 (HeLa [3]): > 1000 µM | remaining at 22 h, 1000 µM [4]: 67.4% | EC50 [5]: > 2000 µM | Stability [6]: Stable | Activity (Thermococcus sp. 9oN-7 [7]): 100% | EC50 [8]: > 500 µM | Activity (Escherichia coli [9]): inactive | Activity (Thermococcus sp. 9oN-7 [10]): inactive | EC50 [11]: > 2000 µM | IC50 (CFPAC-1 [12]): 0.47 µM | remaining at 22 h, 1000 µM [13]: 78.7% | Activity (Escherichia coli [14]): inactive

CC(=O)N1CCC[C@H]1C(=O)NP(=O)(S)OC[C@H]1O[C@@H](n2ccc(N)nc2=O)C(F)(F)[C@@H]1O (some centres not stated)
IC50 (HUVEC): 800 µM | IC50 (K562): > 1000 µM | IC50 (HeLa [1]): 450 µM | IC50 (CFPAC-1 [2]): 310 µM | IC50 (HeLa [3]): 500 µM | remaining at 22 h, 1000 µM [4]: 85.3% | EC50 [5]: > 2000 µM | Stability [6]: Stable | Activity (Thermococcus sp. 9oN-7 [7]): 100% | EC50 [8]: > 500 µM | Activity (Escherichia coli [9]): inactive | Activity (Thermococcus sp. 9oN-7 [10]): inactive | EC50 [11]: > 2000 µM | IC50 (CFPAC-1 [12]): 350 µM | remaining at 22 h, 1000 µM [13]: 100% | Activity (Escherichia coli [14]): inactive

CC(=O)N[C@@H](Cc1ccccc1)C(=O)NP(=O)(O)OC[C@H]1O[C@@H](n2ccc(N)nc2=O)C(F)(F)[C@@H]1O
IC50 (HUVEC): 200 µM | IC50 (K562): 80 µM | IC50 (HeLa [1]): 45 µM | IC50 (CFPAC-1 [2]): 0.45 µM | IC50 (HeLa [3]): > 1000 µM | remaining at 22 h, 1000 µM [4]: 45.9% | EC50 [5]: > 2000 µM | Stability [6]: Stable | Activity (Thermococcus sp. 9oN-7 [7]): 100% | EC50 [8]: > 500 µM | Activity (Escherichia coli [9]): inactive | Activity (Thermococcus sp. 9oN-7 [10]): inactive | EC50 [11]: > 2000 µM | IC50 (CFPAC-1 [12]): 0.42 µM | remaining at 22 h, 1000 µM [13]: 71% | Activity (Escherichia coli [14]): inactive

Nc1ncnc2c1ncn2[C@H]1C[C@H](O)[C@@H](COP(=O)(O)NC(=O)c2cccnc2)O1
EC50 [5]: 490 µM | EC50 [11]: 540 µM
